The source made the active and inactive calls. The rule behind the calls is not given here.
Experiments:
[1] = molecular target: ENaC alpha subunit (epithelial sodium channel subunit alpha) (Homo sapiens, UniProt P37088); experiment: Inhibition of S-3969-stimulated recombinant human ENaC alpha subunit expressed in HEK293 cells at 10 uM preincubated for 5 mins followed by S-3969 stimulation by FLIPR assay; assay type: cell-based; conditions: HEK293 cells expressing recombinant human ENaC alpha subunit
Sequence of ENaC alpha subunit (epithelial sodium channel subunit alpha) (P37088 whole entry): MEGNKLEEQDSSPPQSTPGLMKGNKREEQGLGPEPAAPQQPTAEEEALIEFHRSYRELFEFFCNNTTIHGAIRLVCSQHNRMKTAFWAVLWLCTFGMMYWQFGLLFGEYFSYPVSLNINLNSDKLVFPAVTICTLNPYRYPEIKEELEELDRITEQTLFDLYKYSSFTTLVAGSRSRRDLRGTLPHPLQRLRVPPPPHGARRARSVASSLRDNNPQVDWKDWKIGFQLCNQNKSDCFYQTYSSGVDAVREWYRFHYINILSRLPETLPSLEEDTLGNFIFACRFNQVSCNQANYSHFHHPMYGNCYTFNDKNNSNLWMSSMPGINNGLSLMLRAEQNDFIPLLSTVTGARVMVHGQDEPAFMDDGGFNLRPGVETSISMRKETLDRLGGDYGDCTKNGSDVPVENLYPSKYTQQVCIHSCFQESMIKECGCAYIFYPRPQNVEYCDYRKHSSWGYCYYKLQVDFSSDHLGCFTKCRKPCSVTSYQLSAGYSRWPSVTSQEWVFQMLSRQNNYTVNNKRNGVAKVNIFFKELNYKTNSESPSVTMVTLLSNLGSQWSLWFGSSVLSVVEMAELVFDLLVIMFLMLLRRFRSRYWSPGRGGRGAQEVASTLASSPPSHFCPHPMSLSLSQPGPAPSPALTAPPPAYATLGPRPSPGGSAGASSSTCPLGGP
In short: (§1)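 HEK-293 cells transfected with human ENaC α, β and γ cDNA together, plated at 20 000 cells/well, incubated overnight at 37 °C. Loaded with membrane-potential red dye for 30 min at 37 °C. Compound preincubated 5 min in HEPES-buffered salt solution (pH 7.4, 0.3% DMSO), then stimulated with 1 µM S-3969, read on FLIPR. Signal normalized to agonist alone (100%) and agonist plus 30 µM benzamil (0%). n = 4 wells.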

HT-1080 = experiment: Antimetastatic activity against luciferase-tagged human HT1080 cells xenografted in NOD.Cg-Prkdc<scid>-IL2rg<tm1Wjl>SzJAusb mouse assessed as inhibition of late-stage lung metastasis at 7.5 mg/kg/day, ip administered from day -1 to day 20 measured day 21
[2] = molecular target: ENaC beta subunit (epithelial sodium channel subunit beta) (Homo sapiens, UniProt P51168); experiment: Inhibition of S-3969-stimulated recombinant human ENaC beta subunit expressed in HEK293 cells at 10 uM preincubated for 5 mins followed by S-3969 stimulation by FLIPR assay; assay type: cell-based; conditions: HEK293 cells expressing recombinant human ENaC beta subunit; in short: as §1
Sequence of ENaC beta subunit (epithelial sodium channel subunit beta) (P51168 whole entry): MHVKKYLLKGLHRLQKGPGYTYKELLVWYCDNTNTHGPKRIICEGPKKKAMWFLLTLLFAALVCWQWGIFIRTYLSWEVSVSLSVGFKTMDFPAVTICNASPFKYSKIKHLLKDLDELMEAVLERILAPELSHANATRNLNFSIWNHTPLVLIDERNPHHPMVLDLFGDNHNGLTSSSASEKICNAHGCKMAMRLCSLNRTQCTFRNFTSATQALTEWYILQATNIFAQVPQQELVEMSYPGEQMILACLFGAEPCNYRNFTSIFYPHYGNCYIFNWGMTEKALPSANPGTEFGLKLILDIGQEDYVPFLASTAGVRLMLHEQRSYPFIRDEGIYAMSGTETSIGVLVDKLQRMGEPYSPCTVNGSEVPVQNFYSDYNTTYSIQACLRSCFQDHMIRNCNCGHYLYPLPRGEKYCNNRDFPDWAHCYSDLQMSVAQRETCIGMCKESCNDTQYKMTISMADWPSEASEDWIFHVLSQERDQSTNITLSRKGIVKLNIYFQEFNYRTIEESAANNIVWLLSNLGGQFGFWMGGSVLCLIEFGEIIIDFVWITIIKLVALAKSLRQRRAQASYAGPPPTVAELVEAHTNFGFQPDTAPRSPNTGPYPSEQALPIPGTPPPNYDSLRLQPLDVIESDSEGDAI

[3] = molecular target: ENaC gamma subunit (epithelial sodium channel subunit gamma) (Homo sapiens, UniProt P51170); experiment: Inhibition of S-3969-stimulated recombinant human ENaC gamma subunit expressed in HEK293 cells at 10 uM preincubated for 5 mins followed by S-3969 stimulation by FLIPR assay; assay type: cell-based; conditions: HEK293 cells expressing recombinant human ENaC gamma subunit; in short: as §1
Sequence of ENaC gamma subunit (epithelial sodium channel subunit gamma) (P51170 whole entry): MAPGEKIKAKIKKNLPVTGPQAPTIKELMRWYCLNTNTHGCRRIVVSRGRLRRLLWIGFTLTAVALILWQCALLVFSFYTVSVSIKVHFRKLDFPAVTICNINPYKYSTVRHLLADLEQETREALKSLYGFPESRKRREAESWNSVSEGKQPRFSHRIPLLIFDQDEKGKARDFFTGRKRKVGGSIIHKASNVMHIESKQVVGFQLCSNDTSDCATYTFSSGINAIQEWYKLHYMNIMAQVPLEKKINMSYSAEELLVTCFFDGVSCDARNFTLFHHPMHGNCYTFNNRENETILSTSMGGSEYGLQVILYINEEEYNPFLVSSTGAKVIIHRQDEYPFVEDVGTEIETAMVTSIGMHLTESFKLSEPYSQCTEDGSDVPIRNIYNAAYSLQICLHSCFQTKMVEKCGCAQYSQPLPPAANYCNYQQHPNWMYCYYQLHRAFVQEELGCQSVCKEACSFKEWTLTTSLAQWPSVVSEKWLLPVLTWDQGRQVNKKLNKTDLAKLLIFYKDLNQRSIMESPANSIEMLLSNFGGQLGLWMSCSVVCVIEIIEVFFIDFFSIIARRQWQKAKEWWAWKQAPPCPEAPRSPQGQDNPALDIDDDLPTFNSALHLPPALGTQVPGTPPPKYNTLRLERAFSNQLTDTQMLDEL

N=C(N)NC(=O)c1nc(Cl)c(N)nc1N [AMILORIDE]
inhibition at 5 min, 10 µM [1]: 68% | inhibition (HT-1080): inactive | inhibition at 5 min, 10 µM [2]: 68% | inhibition at 5 min, 10 µM [3]: 68%

Source: ChEMBL document CHEMBL4196166 (J Med Chem, 2018)
